The record followed here is ChEMBL document CHEMBL3611983, “Highly Potent and Selective MT2 Melatonin Receptor Full Agonists from Conformational Analysis of 1-Benzyl-2-acylaminomethyl-tetrahydroquinolines” (J Med Chem, 2015).

Assay [1] addresses T1, Melatonin receptor type 1A (Homo sapiens, UniProt P48039). The assay can be described thus: Displacement of 2-[125I]-Iodomelatonin from human MT1 receptor transfected in CHO cell membranes after 120 mins. In short, it runs like this:
(§1)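 Membranes from CHO cells stably expressing the receptor were pelleted and homogenized in Tris 5 mM/EDTA 2 mM, then held at -80 °C. Assay buffer was 50 mM Tris-HCl pH 7.4 with 5 mM MgCl2. Radioligand was 20 pM, with nonspecific binding defined by 1 μM melatonin.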

In assay [2] the target is T1, Melatonin receptor type 1A. Nature of the assay: Intrinsic activity at human MT1 receptor transfected in CHO cell membranes after 1 hr by [35S]GTPgammaS binding assay. Type of assay: functional. In short, it runs like this: (§2)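 Transfected CHO membranes at 20 μg/mL were incubated in 20 mM HEPES pH 7.4 with 100 mM NaCl, 3 μM GDP, 3 mM MgCl2 and 20 μg/mL saponin. 0.2 nM [35S]GTPγS was added and incubation ran 1 h at room temperature. Nonspecific binding was defined by 10 μM GTPγS, with 1 μM melatonin as reference. Filtration was on GF/B. Curves used 7 concentrations in duplicate, giving EC50 and Emax.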

The test system of assay [3] is CHO. The assay can be described thus: (§3) Intrinsic activity at human MT2 receptor transfected in CHO cell membranes after 1 hr by [35S]GTPgammaS binding assay. The method, boiled down:
as §2
(In general: GTPγS is a poorly hydrolysed GTP analogue; its binding reports G protein activation.)

A short description of assay [4]: as §3. The method, boiled down:
as §2

Assay [5] can be described thus: Displacement of 2-[125I]-Iodomelatonin from human MT2 receptor transfected in CHO cell membranes after 120 mins. The method, boiled down: as §1
The species entered for assay [6] is Homo sapiens. The assay can be described thus: Selectivity ratio of Ki for human MT1 receptor to Ki for human MT2 receptor.

T1 sequence (P48039 whole entry): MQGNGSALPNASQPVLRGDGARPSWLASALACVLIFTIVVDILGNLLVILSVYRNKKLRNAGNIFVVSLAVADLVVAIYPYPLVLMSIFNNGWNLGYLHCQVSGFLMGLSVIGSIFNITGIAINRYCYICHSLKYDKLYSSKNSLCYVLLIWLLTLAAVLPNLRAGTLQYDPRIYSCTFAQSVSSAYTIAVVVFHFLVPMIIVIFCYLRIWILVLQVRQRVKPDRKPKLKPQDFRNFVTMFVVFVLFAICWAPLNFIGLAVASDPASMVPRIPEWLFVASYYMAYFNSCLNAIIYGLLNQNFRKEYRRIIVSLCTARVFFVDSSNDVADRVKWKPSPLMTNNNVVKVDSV

A word on the Ki: it is the equilibrium dissociation constant of an inhibitor or competing ligand from its target. A higher Ki goes with weaker binding. As usually defined, the EC50 is the concentration that produces a half-maximal response. A high value points to a less potent agent. What is called Emax is the size of the effect at its maximum, as opposed to the concentration needed. For the molecule `CC(=O)NC[C@H]1CCc2ccccc2N1Cc1ccccc1`, the inhibitory constant (Ki) in assay [1] amounted to 45 nM; in assay [5] it was 0.1 nM. In addition, the EC50 turned out to be 192 nM in assay [2] and 1.9 nM in assay [4]. The Emax in assay [2] turned out to be 52%; in assay [3] it was 80%.
Regarding `CC(=O)NC[C@@H]1CCc2ccccc2N1Cc1ccccc1`, the Ki stood at 122 nM in assay [1] and 6.2 nM in assay [5]. The same molecule displayed an Emax in assay [3] of 60%. In addition, in assay [4], the EC50 came out at 19 nM.
For the molecule `CCC(=O)NCc1ccc2c(OC)cccc2n1`, the results for the inhibitory constant (Ki) in assay [1] and in assay [5] were greater than 10000 nM and 4450 nM, respectively.
As to `CCC(=O)NCC1CCc2c(cccc2OC)N1` (racemic), the Ki in assay [1] turned out to be 57 nM; in assay [5], 21 nM. In addition, the EC50 in assay [2] amounted to 906 nM; in assay [4], 165 nM. In addition, the Emax in assay [2] was 70%; in assay [3], 98%.
As to `CCC(=O)NCC1CCc2ccccc2N1` (racemic), the Ki in assay [1] was 13 nM; in assay [5], 2.2 nM. Further, the EC50 in assay [2] was 242 nM; in assay [4] it was 27 nM. Moreover, in assay [2], the Emax was determined as 37%.
`CCNC(=O)NCC1CCc2c(cccc2OC)N1` (racemic): the Ki in assay [1] turned out to be 480 nM; in assay [5], 114 nM.
`CCNC(=O)NCC1CCc2ccccc2N1` (racemic): the Ki came to 115 nM in assay [1] and 17 nM in assay [5]. For the same molecule, the figures for the EC50 in assay [2] and in assay [4] were 2420 nM and 356 nM, respectively. Besides, the Emax in assay [2] stood at 30%; in assay [3], 80%.
In the case of `CCNC(=S)NCC1CCc2c(cccc2OC)N1` (racemic), the Ki in assay [1] and in assay [5] was greater than 1000 nM throughout.
As for `CCNC(=S)NCC1CCc2ccccc2N1` (racemic), the Ki in assay [1] worked out at 305 nM; in assay [5], 90 nM. Moreover, the EC50 in assay [2] turned out to be 2660 nM; in assay [4] it was 1430 nM. Further, the Emax in assay [2] is 35%; in assay [3], 72%.
On to `CCNC(=O)NCC1CCc2c(OC)cccc2N1C` (racemic), for which the figures for the Ki in assay [1] and in assay [5] were 5 nM and 1.4 nM, respectively. In addition, the figures for the EC50 in assay [2] and in assay [4] were 160 nM and 10 nM, respectively. For the same molecule, the Emax in assay [2] is 92%; in assay [3] it was 105%.
As for `CCNC(=O)NCC1CCc2ccccc2N1C` (racemic), the Ki in assay [1] was 5.3 nM; in assay [5], 3.4 nM. For the same molecule, the EC50 in assay [2] is 110 nM; in assay [4], 6.2 nM. The Emax in assay [2] was found to be 69%; in assay [3], 97%.
Regarding `CCNC(=O)NCC1CCc2c(OC)cccc2N1Cc1ccccc1` (racemic), the Ki in assay [1] was 132 nM; in assay [5] it was 2.9 nM. Further, the EC50 in assay [2] was 393 nM; in assay [4], 13 nM. Also, the Emax in assay [2] came to 44%; in assay [3] it was 107%.
On to `CCC(=O)NCC1CCc2c(OC)cccc2N1Cc1ccccc1` (racemic), for which the results for the Ki in assay [1] and in assay [5] were 17 nM and 0.001 nM, respectively. For the same molecule, the EC50 in assay [2] was 177 nM; in assay [4] it was 0.9 nM. In addition, the Emax is 79% in assay [2] and 111% in assay [3]. Further, the Ratio Ki in assay [6] was greater than 10000.
For the molecule `CCC(=O)NCC1CCc2cc(OC)ccc2N1Cc1ccccc1` (racemic), the inhibitory constant (Ki) worked out at 186 nM in assay [1] and 1.5 nM in assay [5]. Moreover, the Emax in assay [3] worked out at 75%. The EC50 in assay [4] turned out to be 4.6 nM.
For `CCC(=O)NCC1CCc2ccc(OC)cc2N1Cc1ccccc1` (racemic), in that order: 214 nM, 26 nM, 42% and 25 nM.
As to `CCC(=O)NCC1CCc2ccccc2N1Cc1ccccc1` (racemic), the Ki in assay [1] is 37 nM; in assay [5], 0.09 nM. For the same molecule, the EC50 was 36 nM in assay [2] and 0.4 nM in assay [4]. For the same molecule, the Emax in assay [2] was 42%; in assay [3] it was 73%. Also, in assay [6], the Ratio Ki was greater than 400.
In the case of `CC(=O)NCC1CCc2ccccc2N1Cc1ccccc1` (racemic), the Ki in assay [1] was found to be 45 nM; in assay [5], 0.04 nM. The EC50 in assay [2] was 31 nM; in assay [4] it was 0.4 nM. In addition, the Emax in assay [2] worked out at 35%; in assay [3] it was 60%.
For `O=C(NCC1CCc2ccccc2N1Cc1ccccc1)C1CC1` (racemic), the Ki in assay [1] stood at 291 nM; in assay [5], 0.2 nM. The molecule also displayed an Emax in assay [3] of 38%. Besides, it took 0.3 nM to reach a half-maximal effect in assay [4] (EC50).
`O=C(NCC1CCc2ccccc2N1Cc1ccccc1)C1CCC1` (racemic): the Ki in assay [1] turned out to be 633 nM; in assay [5], 6.2 nM. For the same molecule, the Emax in assay [3] was less than 15%.
As for `CCC(=O)NCC1CCc2c(OC)cccc2N1C` (racemic), the Ki came out at 0.03 nM in assay [1] and 0.5 nM in assay [5]. In addition, the EC50 in assay [2] was 1.7 nM; in assay [4], 0.5 nM. For the same molecule, the Emax stood at 112% in assay [2] and 122% in assay [3].
As for `CCC(=O)NCC1CCc2ccccc2N1C` (racemic), the Ki in assay [1] is 0.7 nM; in assay [5] it was 0.2 nM. For the same molecule, the concentration giving a half-maximal response (EC50) in assay [2] is 0.9 nM; in assay [4] it was 0.6 nM. Besides, the Emax in assay [2] is 69%; in assay [3], 122%.
As to `CC(=O)NCC1CCc2ccccc2N1CCc1ccccc1` (racemic), the figures for the Ki in assay [1] and in assay [5] were 171 nM and 3 nM, respectively. The same molecule had an Emax in assay [3] of less than 15%.
In the case of `CCCN1c2ccccc2CCC1CNC(C)=O` (racemic), the Ki in assay [1] amounted to 5.8 nM; in assay [5], 0.1 nM. Further, the values for the concentration giving a half-maximal response (EC50) in assay [2] and in assay [4] were 2 nM and 0.2 nM, respectively. Moreover, the figures for the Emax in assay [2] and in assay [3] were 39% and 58%, respectively.
`CCC(=O)NCC1CCc2ccccc2N1CC(=O)NC` (racemic): the Ki is greater than 10000 nM in assay [1] and 385 nM in assay [5].
As to `CCC(=O)NCC1CCc2ccccc2N1c1ccccc1` (racemic), the figures for the Ki in assay [1] and in assay [5] were 1.6 nM and 0.06 nM, respectively. For the same molecule, the results for the EC50 in assay [2] and in assay [4] were 6.2 nM and 0.5 nM, respectively. The Emax in assay [2] is 69%; in assay [3] it was 90%.
For the molecule `CCNC(=S)NCC1CCc2ccccc2N1C` (racemic), the Ki in assay [1] was found to be 22 nM; in assay [5] it was 15 nM. For the same molecule, the EC50 in assay [2] worked out at 809 nM; in assay [4], 66 nM. The Emax in assay [2] came to 76%; in assay [3] it was 73%.
Regarding `CCC(=O)NCCC1CCc2ccccc2N1Cc1ccccc1` (racemic), the Ki in assay [1] was 326 nM; in assay [5], 1.6 nM. Also, in assay [3], the Emax was 59%. For the same molecule, the EC50 in assay [4] was determined as 4.7 nM.
